# Assay results as given in ChEMBL document CHEMBL1671729, “In vivo protection provided by a synthetic new alpha-galactosyl ceramide analog against bacterial and viral infections in murine models” (2010).
# Active and inactive are the calls of the source. The rule behind the calls is not given here.
# Assays:
# [1] = tested on: Novosphingobium capsulatum; assay: Antibacterial activity against Sphingomonas capsulata ATCC 14666 infected in C57BL/6 mouse assessed as reduction in lung bacterial load at 100 ug/kg, ip administered 2 hrs post infection measured 24 hrs post infection; type: functional, organism-based
# Staphylococcus aureus [2] = assay: Antibacterial activity against luminescent Staphylococcus aureus Xen29 infected in BALB/c mouse deep thigh wound infection model assessed as reduction in bacterial load at 150 ug/kg, ip administered 3 hrs post infection by iVIS in-vivo imaging system; type: functional, organism-based
# Procedure, shortened: (§1)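 Female BALB/c mice were infected in the left posterior thigh muscle with 3 × 10^8 CFU luminescent S. aureus Xen29 in 200 μl PBS. Glycolipid at 150 μg/kg or vehicle was given i.p. at 3 h, 0 h or 6 h post-infection. Live mice were imaged at 48 h, and RLU per mouse was compared by one-way ANOVA with Tukey posttest.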
# [3] = tested on: Japanese encephalitis virus; assay: Antiviral activity against Japanese encephalitis virus RP-9 infected in C57BL/6 mouse assessed as mouse survival rate at 1 ug, ip administered one day before and 1 day after viral infection measured after 25 days post infection relative to solvent treated control; type: functional
# [4] = tested on: Novosphingobium capsulatum; assay: Antibacterial activity against Sphingomonas capsulata ATCC 14666 infected in C57BL/6 mouse assessed as reduction in lung bacterial load at 50 ug/kg, ip administered 2 hrs post infection measured 24 hrs post infection; type: functional, organism-based
# [5] = tested on: Japanese encephalitis virus; assay: Antiviral activity against Japanese encephalitis virus RP-9 infected in C57BL/6 mouse assessed as mouse survival rate at 1 ug, ip administered one day after viral infection measured after 25 days post infection relative to solvent treated control; type: functional
# [6] = tested on: Japanese encephalitis virus; assay: Antiviral activity against Japanese encephalitis virus RP-9 infected in Stat-1-knockout immunodeficient C57BL/6 mouse assessed as mouse survival rate at 1 ug, ip administered one day before and 1 day after viral infection measured after 25 days post infection relative to solvent treated control; type: functional
# [7] = tested on: Japanese encephalitis virus; assay: Antiviral activity against Japanese encephalitis virus RP-9 infected in C57BL/6 mouse assessed as mouse survival rate at 1 ug, ip administered simultaneously with viral infection measured after 25 days post infection relative to solvent treated control; type: functional
# [8] = tested on: Japanese encephalitis virus; assay: (§2) Antiviral activity against Japanese encephalitis virus RP-9 infected in Ig-mu chain-knockout immunodeficient C57BL/6 mouse assessed as mouse survival rate at 1 ug, ip administered one day before and 1 day after viral infection measured after 25 days post infection relative to solvent treated control; type: functional, organism-based
# [9] = tested on: Japanese encephalitis virus; assay: Antiviral activity against Japanese encephalitis virus RP-9 infected in C57BL/6 mouse assessed as mouse survival rate at 1 ug, ip administered one day before viral infection measured after 25 days post infection relative to solvent treated control; type: functional
# [10] = tested on: Japanese encephalitis virus; assay: as §2, with “CD8-alpha” for “Ig-mu”; type: functional
# Staphylococcus aureus [11] = assay: Antibacterial activity against luminescent Staphylococcus aureus Xen29 infected in BALB/c mouse deep thigh wound infection model assessed as reduction in bacterial load at 150 ug/kg, ip administered immediately after infection measured 48 hrs post infection by iVIS in-vivo imaging system; type: functional, organism-based; procedure, shortened: as §1
# Staphylococcus aureus [12] = assay: Antibacterial activity against luminescent Staphylococcus aureus Xen29 infected in BALB/c mouse deep thigh wound infection model assessed as reduction in bacterial load at 150 ug/kg, ip administered 6 hr post infection after infection measured 48 hrs post infection by iVIS in-vivo imaging system; type: functional, organism-based; procedure, shortened: as §1
Structure (SMILES),inhibition [1],inhibition (Staphylococcus aureus [2]),Survival [3],inhibition [4],other results
CCCCCCCCCCCCCCCCCCCCCCCCCC(=O)N[C@@H](CO[C@H]1O[C@H](C(=O)O)[C@H](O)[C@H](O)[C@H]1O)[C@H](O)[C@H](O)CCCCCCCCCCCCCC,Active,–,–,–,–
CCCCCCCCCCCCCCCCCCCCCCCC(=O)N[C@@H](CO[C@H]1O[C@H](CO)[C@H](O)[C@H](O)[C@H]1O)[C@H](O)[C@H](O)CCCCC,inactive,–,–,–,–
CCCCCCCCCCCCCCCCCCCCCCCCCC(=O)N[C@@H](CO[C@H]1O[C@H](CO)[C@H](O)[C@H](OS(=O)(=O)O)[C@H]1O)[C@H](O)[C@H](O)CCCCCCCCCCCCCC,inactive,–,–,–,–
CCCCCCCCCCCCCCCCCCCCCCCCCC(=O)N[C@@H](CO[C@H]1O[C@H](CO)[C@H](O)[C@H](O)[C@H]1O)[C@H](O)[C@H](O)CCCCCCCCCCCCCC [RGI-7000],Active,Active,57%,–,–
CCCCCCCCCCCCCC[C@@H](O)[C@@H](O)[C@H](CO[C@H]1O[C@H](C(=O)O)[C@H](O)[C@H](O)[C@H]1O)NC(=O)CCCCCCCCCCc1ccc(F)cc1,–,Active,71%,Active,Survival [5]: 25%; Survival [6]: 0%; Survival [7]: 60%; Survival [8]: inactive; Survival [9]: 60%; Survival [10]: 22%
CCCCCCCCCCCCCC[C@@H](O)[C@@H](O)[C@H](CO[C@H]1O[C@H](C(=O)O)[C@H](O)[C@H](O)[C@H]1O)NC(=O)CCCCCCCCCCc1ccc(Oc2ccc(F)cc2)cc1,–,Active,64%,Active,Survival [5]: 20%; Survival [6]: 23%; inhibition (Staphylococcus aureus [11]): Active; Survival [7]: 40%; Survival [8]: inactive; Survival [9]: 80%; inhibition (Staphylococcus aureus [12]): inactive
CCCCCCCCCCCCCC[C@@H](O)[C@@H](O)[C@H](CO[C@H]1O[C@H](CO)[C@H](O)[C@H](O)[C@H]1O)NC(=O)CCCCCCCc1ccc(F)cc1,–,–,57%,Active,–
CCCCCCCCCCCCCCC[C@@H](O)[C@H](CO[C@H]1O[C@H](C(=O)O)[C@H](O)[C@H](O)[C@H]1O)NC(=O)CCCCCCCCCCCCC,inactive,–,–,–,–
CCCCCCCCCCCCCC[C@@H](O)[C@@H](O)[C@H](CO[C@H]1O[C@H](CO)[C@H](O)[C@H](O)[C@H]1O)NC(=O)CCCCCCCCCCc1ccccc1,Active,–,–,–,–
CCCCCCCCCCCCCC[C@@H](O)[C@@H](O)[C@H](CO[C@H]1O[C@H](CO)[C@H](O)[C@H](O)[C@H]1O)NC(=O)CCCCCCCc1ccccc1,Active,–,–,–,–
